As usually defined, the pEC50 is the negative decadic logarithm of the EC50, by convention in mol/L.

The results in this text go back to ChEMBL document CHEMBL4680083, “Identification of Tricyclic Agonists of Sphingosine-1-phosphate Receptor 1 (S1P) Employing Ligand-Based Drug Design” (J Med Chem, 2016).

Series [1] concerns Rattus norvegicus. Nature of the series: Reduction in circulating lymphocytes count in Lewis rat blood at 1 mg/kg, po measured at 4 hrs by hematology analyzer based analysis. It is filed as functional. Details: scale not given: the % may be the effect or the level left. The method, boiled down: (§1)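 Lewis rats were given an oral dose as a solution or suspension in PEG300, with controls receiving vehicle only. Blood was taken by retro-orbital bleeding under isoflurane at 4 and 24 h. Lymphocytes were counted on a hematology analyzer. Reduction is relative to the vehicle group, averaged over the animals in each group (n = 3−4).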

The subject of series [2] is Rattus norvegicus. Nature of the series: Reduction in circulating lymphocytes count in Lewis rat blood at 1 mg/kg, po measured at 24 hrs by hematology analyzer based analysis. In kind it is functional. Details: scale not given: the % may be the effect or the level left. The method, boiled down:
as §1

The target of series [3] is Sphingosine 1-phosphate receptor 1 (Homo sapiens, UniProt P21453). Nature of the series: Agonist activity at human S1P1 expressed in CHO cell membranes assessed as stimulation of [35S]-GTPgamma-S binding measured after 45 mins by liquid scintillation counting method. More on the design: species or system Cell membrane. The method, boiled down:
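S1P1/CHO cell membranes at 3 μg protein/well with 3-fold compound dilutions. [35S]GTPγS 0.2 nM final, 45 min at room temperature. Filter-plate capture, water washes, scintillation counting. EC50 taken at 50% of each compound's own Ymax.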

Series [4] can be described thus: Selectivity index, ratio of EC50 for agonist activity at human S1P3 expressed in CHO cell membranes to EC50 for agonist activity at human S1P1 expressed in CHO cell membranes. It is filed as cell-based.
Series [5] is described as follows: Ratio of plasma concentration in Lewis rat at 1 mg/kg, po measured at 4 hrs to plasma concentration in Lewis rat at 1 mg/kg, po measured at 24 hrs. It is filed as ADME, organism-based. The settings on record: in vivo.
Series [6] deals with Sphingosine 1-phosphate receptor 3 (Homo sapiens, UniProt Q99500). Nature of the series: Agonist activity at human S1P3 expressed in CHO cell membranes assessed as stimulation of [35S]-GTPgamma-S binding measured after 45 mins by liquid scintillation counting method. Details: species or system Cell membrane.
Sphingosine 1-phosphate receptor 3, sequence (Q99500 whole entry): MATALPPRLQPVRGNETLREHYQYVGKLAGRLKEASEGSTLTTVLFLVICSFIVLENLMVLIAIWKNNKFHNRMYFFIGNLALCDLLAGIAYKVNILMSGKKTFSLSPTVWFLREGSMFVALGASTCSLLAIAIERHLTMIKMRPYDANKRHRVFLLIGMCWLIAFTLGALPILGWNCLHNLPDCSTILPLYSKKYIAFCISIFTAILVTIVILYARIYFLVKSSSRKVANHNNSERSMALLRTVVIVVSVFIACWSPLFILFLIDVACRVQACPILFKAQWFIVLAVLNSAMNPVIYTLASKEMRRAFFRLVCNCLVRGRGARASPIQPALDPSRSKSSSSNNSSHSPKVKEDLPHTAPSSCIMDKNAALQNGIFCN
The nature of series [7]: Plasma concentration in Lewis rat at 1 mg/kg, po measured at 24 hrs. It is filed as ADME, organism-based. The settings on record: Lewis, plasma. In short, it runs like this:
(§2)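 Lewis rats received a single oral 1.0 mg/kg dose as solution or suspension in PEG300. Blood was drawn retro-orbitally under isoflurane at 4 h and 24 h, within the blood lymphocyte reduction study. n = 3−4 per group, group mean reported.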

Series [8] is described as follows: Plasma concentration in Lewis rat at 1 mg/kg, po measured at 4 hr. It is filed as ADME, organism-based. The settings on record: Lewis, plasma. In short, it runs like this: as §2
Series [9] concerns Rattus norvegicus. The series is described as follows: Antiarthritic activity in Lewis rat model of Complete Freund's adjuvant-induced arthritis assessed as reduction in paw swelling at 0.1 mg/kg, po qd administered for 21 days after CFA injection and measured weekly three times upto day 21 by water displacement plethysmometry. It is filed as functional. The settings on record: time 21.0 day. In short, it runs like this: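 Male Lewis rats, 200−225 g, n = 8 per group. Immunized at the tail base with 100 μL of 10 mg/mL ground Mycobacterium butyricum in incomplete Freund's adjuvant. Oral dosing once daily in PEG300 vehicle from the day of immunization for 21 days, at 0.03, 0.1 or 1.0 mg/kg. Dexamethasone 0.1 mg/kg PO QD as positive control. Paw volume by water displacement plethysmometry, day 7 to day 21.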

pEC50: −log10 of the molar value. The source made the active and inactive calls. The calls are words filed in the database; no cut-off is given here. A value given as a limit tells only on which side of the number the result lay.

Sphingosine 1-phosphate receptor 1, sequence (P21453 whole entry): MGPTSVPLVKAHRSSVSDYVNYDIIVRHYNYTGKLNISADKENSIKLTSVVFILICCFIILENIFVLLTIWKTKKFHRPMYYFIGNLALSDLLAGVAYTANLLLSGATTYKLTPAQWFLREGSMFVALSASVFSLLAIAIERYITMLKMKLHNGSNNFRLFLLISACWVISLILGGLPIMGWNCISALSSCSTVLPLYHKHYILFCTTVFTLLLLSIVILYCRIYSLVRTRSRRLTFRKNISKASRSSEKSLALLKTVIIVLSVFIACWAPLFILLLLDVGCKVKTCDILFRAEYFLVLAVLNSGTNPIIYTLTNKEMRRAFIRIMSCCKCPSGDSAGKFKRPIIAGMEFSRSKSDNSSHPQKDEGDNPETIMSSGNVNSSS

Regarding `O=C(O)C1CN(Cc2ccc3c(c2)CCc2c-3noc2-c2ccc(C3CCCCC3)c(C(F)(F)F)c2)C1`, the Activity with Rattus norvegicus [1] was found to be 35%; in the series with Rattus norvegicus [2] it was 32%. The pEC50 was 9.01 in [3] and 5.68 in series [6]. Moreover, the Ratio EC50 in [4] amounted to 2100. In addition, the Ratio in series [5] is listed as 4. In [7], this molecule gave a concentration at 24 h of 17 nM. Also, the concentration at 4 h in series [8] turned out to be 68 nM.
Consider `O=C(O)C1CN(Cc2ccc3c(c2)OCc2c-3noc2-c2onc(-c3ccccc3)c2C(F)(F)F)C1`, for which the figures for the Activity in the series with Rattus norvegicus [1] and with Rattus norvegicus [2] were 82% and 89%, respectively. The pEC50 was 9.60 in series [3] and < 4.51 in series [6]. The Ratio EC50 in series [4] is > 120000. The Ratio in series [5] was 6. The molecule further yielded a concentration at 24 h in series [7] of 56 nM. The molecule further returned a concentration at 4 h in series [8] of 330 nM.
Take `O=C(O)C1CN(Cc2ccc3c(c2)CCc2c-3noc2-c2nsc(-c3ccccc3)c2C(F)(F)F)C1`: the figures for the Activity with Rattus norvegicus [1] and in the series with Rattus norvegicus [2] were 82% and 85%, respectively. The results for the pEC50 in [3] and in series [6] were 9.48 and 5.85, respectively. Moreover, the Ratio EC50 in [4] amounted to 4200. The Ratio in series [5] was found to be 6. The concentration at 24 h in series [7] came out at 26 nM. Further, in series [8], the concentration at 4 h was 150 nM.
Turning to `C[C@@H]1C[C@H]2[C@@H]3CCC4=CC(=O)C=C[C@]4(C)[C@@]3(F)[C@@H](O)C[C@]2(C)[C@@]1(O)C(=O)CO`, the outcome with Rattus norvegicus [9] was Active.
